Source: ChEMBL document CHEMBL4014329, “Selective Inhibition of Escherichia coli RNA and DNA Topoisomerase I by Hoechst 33258 Derived Mono- and Bisbenzimidazoles” (J Med Chem, 2017)
In brackets after ≈: the same amount, converted by molar mass. Activity calls are given as the source filed them. The rule behind the calls is not given here.

Legend:
[1] = Binding affinity to dA60.dT60 B-DNA duplex (unknown origin) assessed as induction of biphasic transition at <5 uM by UV-vis spectrophotometric analysis
Acinetobacter baumannii = assay: Antibacterial activity against Acinetobacter baumannii ATCC 19606 after 24 hrs by microbroth dilution method; type: functional; details: ATCC 19606 = CIP 70.34 = JCM 6841, 24 h
Procedure, shortened: (§1)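 Microbroth dilution per CLSI guidelines. Organisms grown in Mueller−Hinton broth at 37 °C with shaking to log phase, pelleted, resuspended in 0.85% saline to OD625 0.1. Final inoculum 5 × 10^5 CFU/mL; triplicate; 24 h at 37 °C. OD625 read; MIC = lowest concentration completely inhibiting growth versus untreated controls.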

[2] = Binding affinity to dA60.dT60 B-DNA duplex (unknown origin) assessed as change in melting temperature at 10 uM by UV-vis spectrophotometric analysis
Procedure, shortened: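 UV melting of dA60·dT60 at 1 μM/duplex with compound at 10 μM. Buffer 10 mM sodium cacodylate, 0.1 mM EDTA, 100 mM NaCl, pH 7.0; duplex pre-annealed from 95 °C. Compound stocks in DMSO diluted into buffer. Heating at 0.2 °C/min, monitored at 260 nm, points every 1.0 °C; Tm taken from derivatives.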

[3] = tested on: Staphylococcus epidermidis; assay: Antibacterial activity against Staphylococcus epidermidis ATCC 12384 after 24 hrs by microbroth dilution method; type: functional; details: ATCC 12384, 24 h; procedure, shortened: as §1
Citrobacter freundii = assay: Antibacterial activity against Citrobacter freundii 4747CFAA after 24 hrs by microbroth dilution method; type: functional; procedure, shortened: as §1
Enterobacter cloacae = assay: Antibacterial activity against Enterobacter cloacae ATCC 13047 after 24 hrs by microbroth dilution method; type: functional; details: ATCC 13047, 24 h; procedure, shortened: as §1
Staphylococcus aureus [4] = assay: Antibacterial activity against Staphylococcus aureus ATCC 29213 after 24 hrs by microbroth dilution method; type: functional; details: ATCC 29213, 24 h; procedure, shortened: as §1
Escherichia coli [5] = assay: Antibacterial activity against Escherichia coli K-12 after 24 hrs by microbroth dilution method; type: functional; details: K-12, 24 h; procedure, shortened: as §1
Staphylococcus aureus [6] = assay: Antibacterial activity against Staphylococcus aureus ATCC 33591 after 24 hrs by microbroth dilution method; type: functional; details: ATCC 33591, 24 h; procedure, shortened: as §1
Pseudomonas aeruginosa = assay: Antibacterial activity against Pseudomonas aeruginosa ATCC 27853 after 24 hrs by microbroth dilution method; type: functional; details: ATCC 27853, 24 h; procedure, shortened: as §1
Staphylococcus aureus [7] = assay: Antibacterial activity against methicillin-resistant Staphylococcus aureus A960649 after 24 hrs by microbroth dilution method; type: functional; details: A960649, 24 h
Procedure, shortened: (§2)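 Mueller-Hinton broth cultures grown at 37 °C with shaking to log phase, pelleted, resuspended in 0.85% saline to OD625 0.1. Broth microdilution per CLSI guidelines, final inoculum 5 × 10^5 CFU/mL, in triplicate, 24 h at 37 °C. Growth read as OD625. MIC is the lowest concentration giving complete growth inhibition versus untreated controls.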

Enterococcus faecalis = assay: Antibacterial activity against Enterococcus faecalis ATCC 29212 after 24 hrs by microbroth dilution method; type: functional; details: ATCC 29212, 24 h; procedure, shortened: as §1
Escherichia coli [8] = assay: Antibacterial activity against Escherichia coli ATCC 25922 after 24 hrs by microbroth dilution method; type: functional; details: ATCC 25922, 24 h; procedure, shortened: as §1
Shigella flexneri = assay: Antibacterial activity against Shigella flexneri 2457NR517 after 24 hrs by microbroth dilution method; type: functional; details: 2457NR517, 24 h; procedure, shortened: as §2
Klebsiella pneumoniae = assay: Antibacterial activity against Klebsiella pneumoniae NR15410 after 24 hrs by microbroth dilution method; type: functional; details: NR15410, 24 h; procedure, shortened: as §1
Staphylococcus aureus [9] = assay: Antibacterial activity against methicillin-resistant Staphylococcus aureus 33591 after 24 hrs by microbroth dilution method; type: functional; details: Staphylococcus aureus, 33591, 24 h; procedure, shortened: as §2
Enterococcus faecium = assay: Antibacterial activity against Enterococcus faecium BM4105RF after 24 hrs by microbroth dilution method; type: functional; procedure, shortened: as §2

Row | SMILES | Activity [1] | MIC (Acinetobacter baumannii) | ΔTm [2] | MIC [3] | MIC (Citrobacter freundii) | MIC (Enterobacter cloacae) | MIC (Staphylococcus aureus [4]) | MIC (Escherichia coli [5]) | MIC (Staphylococcus aureus [6]) | MIC (Pseudomonas aeruginosa) | MIC (Staphylococcus aureus [7]) | MIC (Enterococcus faecalis) | MIC (Escherichia coli [8]) | MIC (Shigella flexneri) | MIC (Klebsiella pneumoniae) | MIC (Staphylococcus aureus [9]) | MIC (Enterococcus faecium)
1 | CN1CCN(c2ccc3nc(-c4ccc(OCCCN)cc4)[nH]c3c2)CC1 | Active | > 32 µg/mL | 3.3 °C | > 32 µg/mL | > 32 µg/mL | > 32 µg/mL | > 32 µg/mL | > 32 µg/mL | > 32 µg/mL | > 32 µg/mL | > 32 µg/mL | > 32 µg/mL | > 32 µg/mL | > 32 µg/mL | > 32 µg/mL | > 32 µg/mL | > 32 µg/mL
2 | Oc1ccc(-c2nc3ccccc3[nH]2)cc1 | Active | 16 to 32 µg/mL (≈ 76.1 to 152 µM) | 0 °C | > 32 µg/mL | > 32 µg/mL | > 32 µg/mL | 16 to 32 µg/mL (≈ 76.1 to 152 µM) | 16 µg/mL (≈ 76.1 µM) | 16 to 32 µg/mL (≈ 76.1 to 152 µM) | 16 µg/mL (≈ 76.1 µM) | > 32 µg/mL | 16 µg/mL (≈ 76.1 µM) | 16 µg/mL (≈ 76.1 µM) | > 32 µg/mL | > 32 µg/mL | > 32 µg/mL | > 32 µg/mL
3 | CCOc1ccc(-c2nc3ccc(N4CCN(C)CC4)cc3[nH]2)cc1 | Active | > 32 µg/mL | 1.7 °C | > 32 µg/mL | > 32 µg/mL | > 32 µg/mL | 16 to 32 µg/mL (≈ 47.6 to 95.1 µM) | 16 µg/mL (≈ 47.6 µM) | 16 to 32 µg/mL (≈ 47.6 to 95.1 µM) | 16 µg/mL (≈ 47.6 µM) | > 32 µg/mL | 16 µg/mL (≈ 47.6 µM) | 16 µg/mL (≈ 47.6 µM) | > 32 µg/mL | > 32 µg/mL | > 32 µg/mL | > 32 µg/mL
4 | CN1CCN(c2ccc3nc(-c4ccc(OCCCNC(=O)OC(C)(C)C)cc4)[nH]c3c2)CC1 | Active | > 32 µg/mL | 1 °C | > 32 µg/mL | > 32 µg/mL | > 32 µg/mL | 16 to 32 µg/mL (≈ 34.4 to 68.7 µM) | 16 µg/mL (≈ 34.4 µM) | 16 to 32 µg/mL (≈ 34.4 to 68.7 µM) | 16 µg/mL (≈ 34.4 µM) | > 32 µg/mL | 16 to 32 µg/mL (≈ 34.4 to 68.7 µM) | 16 µg/mL (≈ 34.4 µM) | > 32 µg/mL | > 32 µg/mL | > 32 µg/mL | > 32 µg/mL
5 | C#CCOc1ccc(-c2nc3ccc(N4CCN(C)CC4)cc3[nH]2)cc1 | Active | > 32 µg/mL | 2.6 °C | > 32 µg/mL | > 32 µg/mL | > 32 µg/mL | ≥ 32 µg/mL | 16 µg/mL (≈ 46.2 µM) | 16 to 32 µg/mL (≈ 46.2 to 92.4 µM) | 16 µg/mL (≈ 46.2 µM) | > 32 µg/mL | 16 to 32 µg/mL (≈ 46.2 to 92.4 µM) | 16 µg/mL (≈ 46.2 µM) | > 32 µg/mL | > 32 µg/mL | > 32 µg/mL | > 32 µg/mL
6 | COC(=O)c1cc(N2CCN(C)CC2)cc2[nH]c(-c3ccc(O)cc3)nc12 | Active | > 32 µg/mL | 0 °C | > 32 µg/mL | > 32 µg/mL | > 32 µg/mL | 16 to 32 µg/mL (≈ 43.7 to 87.3 µM) | 16 µg/mL (≈ 43.7 µM) | 16 to 32 µg/mL (≈ 43.7 to 87.3 µM) | 16 µg/mL (≈ 43.7 µM) | > 32 µg/mL | 16 to 32 µg/mL (≈ 43.7 to 87.3 µM) | 16 µg/mL (≈ 43.7 µM) | > 32 µg/mL | > 32 µg/mL | > 32 µg/mL | > 32 µg/mL
7 | C#CCCCCCCc1cn(CCOc2ccc(-c3nc4ccc(N5CCN(C)CC5)cc4[nH]3)cc2)nn1 | Active | > 32 µg/mL | 0.5 °C | > 32 µg/mL | > 32 µg/mL | > 32 µg/mL | 16 to 32 µg/mL (≈ 31.3 to 62.5 µM) | 16 µg/mL (≈ 31.3 µM) | 16 to 32 µg/mL (≈ 31.3 to 62.5 µM) | 16 µg/mL (≈ 31.3 µM) | – | 16 to 32 µg/mL (≈ 31.3 to 62.5 µM) | 16 µg/mL (≈ 31.3 µM) | > 32 µg/mL | > 32 µg/mL | – | > 32 µg/mL
8 | CN1CCN(c2cc(C(=O)O)c3nc(-c4ccc(O)cc4)[nH]c3c2)CC1 | Active | – | 0 °C | – | – | – | > 32 µg/mL | > 32 µg/mL | > 32 µg/mL | > 32 µg/mL | – | > 32 µg/mL | > 32 µg/mL | – | – | – | –
